The target of series [1] is T1, Interleukin-8 receptors, CXCR1/CXCR2 (Homo sapiens, UniProt P25025+P25024).
T1 sequence (P25025 whole entry): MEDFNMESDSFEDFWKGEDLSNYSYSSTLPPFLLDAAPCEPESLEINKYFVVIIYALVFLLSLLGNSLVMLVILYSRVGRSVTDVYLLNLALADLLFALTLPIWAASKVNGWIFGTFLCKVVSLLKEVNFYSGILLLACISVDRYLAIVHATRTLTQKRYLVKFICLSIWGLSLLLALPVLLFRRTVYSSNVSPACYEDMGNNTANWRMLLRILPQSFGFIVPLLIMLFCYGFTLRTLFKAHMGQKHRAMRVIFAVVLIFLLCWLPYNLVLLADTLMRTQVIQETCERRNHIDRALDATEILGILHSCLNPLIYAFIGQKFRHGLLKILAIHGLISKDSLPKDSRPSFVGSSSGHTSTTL
T1 sequence (P25024 whole entry): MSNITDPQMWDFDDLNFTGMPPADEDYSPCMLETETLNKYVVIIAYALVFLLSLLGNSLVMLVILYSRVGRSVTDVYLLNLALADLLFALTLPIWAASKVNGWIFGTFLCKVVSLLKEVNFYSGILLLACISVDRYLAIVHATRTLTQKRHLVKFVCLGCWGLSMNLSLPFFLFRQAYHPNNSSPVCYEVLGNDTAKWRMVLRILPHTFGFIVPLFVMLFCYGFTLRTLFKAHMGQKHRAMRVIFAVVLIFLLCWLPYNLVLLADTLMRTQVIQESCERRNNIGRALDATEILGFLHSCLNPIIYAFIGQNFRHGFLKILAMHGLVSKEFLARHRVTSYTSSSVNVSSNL
Briefly: Antagonist activity at CXCR1/CXCR2 in human PMN cells assessed as inhibition of GROalpha-mediated intracellular calcium release. The series is classed as functional, cell-based. On the technique in general: Calcium flux is commonly read through the fluorescence of an indicator in the cells.

The subject of series [2] is Liver microsome. In words: Metabolic stability in rat liver microsomes assessed as compound remaining at 1 uM after 60 mins by LC-MS analysis. It counts as ADME. The settings on record: 1 h. An outline of the steps:
(§1)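 Compound at 1 µM was incubated with rat or monkey liver microsomes for 60 min at 37°C. Samples taken at 0 and 60 min were analysed by LC-MS for % parent remaining.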
(Liver microsomes are vesicles of endoplasmic reticulum, rich in cytochrome P450 enzymes.)

A short description of series [3]: Metabolic stability in monkey liver microsomes assessed as compound remaining at 1 uM after 60 mins by LC-MS analysis. The series is classed as ADME, Macaca mulatta. The settings on record: rhesus monkey, 1 h. An outline of the steps:
as §1

The test system of series [4] is Rattus norvegicus. Briefly: AUC in rat at 1 mg/kg, iv by LC-MS/MS analysis. The series is classed as ADME, organism-based, Plasma. More on the design: dose 1 mg/kg, route intravenous. The settings on record: in vivo. In outline: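 Rats were dosed intravenously at 1 mg/kg. Plasma levels were measured by LC-MS/MS against a calibration curve of compound spiked into rat plasma and run alongside the samples. AUC was taken from the plasma concentration vs. time curve.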

For series [5], the system named is Rattus norvegicus. Briefly: AUC in rat at 1 mg/kg, po by LC-MS/MS analysis. The series is classed as ADME, organism-based, Plasma. More on the design: dose 1 mg/kg, route oral. The settings on record: in vivo, BLD = below limit of detection. In outline:
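Rats were dosed at 1 mg/kg by oral gavage. Plasma levels were measured by LC-MS/MS against a concurrently run calibration curve of compound spiked into rat plasma.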

The subject of series [6] is Rattus norvegicus. Briefly: Inhibition of neutrophil influx in ozone Sprague-Dawley rat model of pulmonary inflammation assessed as decrease in PMN influx into lungs at 1 mg/kg, iv after 24 hrs. The series is classed as functional, organism-based. More on the design: dose 1 mg/kg. In outline: (§2)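 Sprague-Dawley rats, n = 4 per group, were dosed iv at 1 mg/kg (or vehicle) at t = 0, 5 and 9 h. They were exposed to air or 1 ppm ozone for 4 h and sacrificed at 24 h for bronchoalveolar lavage. BALF cells were Wright-Giemsa stained and counted (PMNs, macrophages). BALF protein was measured by Bradford assay as lung leakage.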

The test system of series [7] is Rattus norvegicus. Briefly: Inhibition of macrophage influx in ozone Sprague-Dawley rat model of pulmonary inflammation at 1 mg/kg, iv after 24 hrs. The series is classed as functional, organism-based. More on the design: dose 1 mg/kg. An outline of the steps: as §2
Series [8] concerns Rattus norvegicus. In words: Inhibition of lung leakage in ozone Sprague-Dawley rat model of pulmonary inflammation at 1 mg/kg, iv after 24 hrs. The series is classed as functional, organism-based. Also noted: dose 1 mg/kg. In outline:
as §2

In series [9] the target is T2, C-X-C chemokine receptor type 1 (Homo sapiens, UniProt P25024).
T2 sequence (P25024 whole entry): T1 sequence (P25024 whole entry)
In words: Inhibition of CXCR1 (unknown origin) transfected with RBL cells. It counts as cell-based.

The target in series [10] is T3, C-X-C chemokine receptor type 2 (Homo sapiens, UniProt P25025).
T3 sequence (P25025 whole entry): T1 sequence (P25025 whole entry)
In words: Inhibition of CXCR2 (unknown origin) transfected with RBL cells. It counts as cell-based. In outline:
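RBL cells stably transfected with CXCR2 were used to measure antagonist activity at the receptor.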

Series [11] addresses T3, C-X-C chemokine receptor type 2. Briefly: Inhibition of CXCR2 (unknown origin) expressed in PathHunter celline by beta-arrestin assay.

What is called IC50 is the concentration needed to halve the response being measured. As usually defined, the AUC is the area under the concentration-time curve, a measure of exposure.

Active and inactive are the calls of the source. No cut-off for these calls is given here.

For the compound `O=C(Nc1ccc(F)cc1)c1ccc(SCc2cccc(B(O)O)c2)nc1`, the IC50 in series [1] is 1220 nM.
In the case of `O=C(Nc1ccc(F)cc1)c1ccc(SCc2cc(F)ccc2B(O)O)nc1`, the IC50 in series [1] amounted to 52 nM.
On the same count and under the same terms, then `O=C(Nc1ccc(F)cc1)c1ccc(SCc2cc3c(cc2B(O)O)OCO3)nc1`, with greater than 10000 nM.
For `COc1ccc(B(O)O)c(CSc2ccc(C(=O)Nc3ccc(F)cc3)cn2)c1`, in series [1], the IC50 was 80 nM.
As to `O=C(Nc1ccc(F)cc1)c1ccc(SCc2cc(OC(F)(F)F)ccc2B(O)O)nc1`, the results for the Stability in series [2] and in series [3] were 92% and 95%, respectively. Further, the values for the AUC in [4] and in series [5] were 5.4 µM·h and “BLD”, respectively. The inhibition result in series [6], in series [7] and in series [8] was “Active” each time.
As to `O=C(Nc1ccc(F)cc1)c1ccc(SCCCCB(O)O)nc1`, in series [1], the IC50 amounted to 689 nM.
Same read-out and setting: under `O=C(Nc1ccc(F)cc1)c1ccc(SCc2ccc(B(O)O)cc2)nc1` stands 90 nM; under `O=C(Nc1ccc(F)cc1)c1ccc(SCCc2ccccc2B(O)O)nc1`, 387 nM; under `COc1cc(CSc2ccc(C(=O)Nc3ccc(F)cc3)cn2)c(B(O)O)cc1OC`, greater than 10000 nM.
For `O=C(Nc1ccc(F)cc1)c1ccc(SCc2ccccc2B(O)O)nc1`, the IC50 stood at 38 nM in series [1], 903 nM in series [9], 356 nM in [10] and 730 nM in [11]. In addition, the Stability in series [2] is recorded as 37%; in series [3], 25%. In addition, the AUC was 0.39 µM·h in [4] and “BLD” in [5].

The record behind these values is ChEMBL document CHEMBL3425456, “Boronic acid-containing CXCR1/2 antagonists: Optimization of metabolic stability, in vivo evaluation, and a proposed receptor binding model” (Bioorg Med Chem Lett, 2015).
